Data taken from ChEMBL document CHEMBL3400122, “8-(3-chloro-4-methoxybenzyl)-8H-pyrido[2,3-d]pyrimidin-7-one derivatives as potent and selective phosphodiesterase 5 inhibitors” (Bioorg Med Chem Lett, 2015).

Tests used:
[1] = Selectivity for bovine retina PDE6 to canine lung PDE5
[2] = target: cGMP-specific 3',5'-cyclic phosphodiesterase (Canis lupus familiaris, UniProt O77746); experiment: Inhibition of canine lung PDE5 using [3H]cGMP incubated for 30 mins by scintillation analysis
In short: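 Radiolabeled nucleotide method using PDE5 isolated from canine lung. Started with [³H]cGMP plus unlabeled cGMP, 37 °C for 30 min, stopped by boiling 1.5 min. Crotalus atrox venom step at 37 °C for 30 min, column separation, eluate counted by scintillation.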

Corpus cavernosum = experiment: Relaxation effect on phenylephrine-induced contractile response in isolated rabbit corpus cavernosum; assay type: functional; settings: Oryctolagus cuniculus
In short: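 Isolated rabbit corpus cavernosum strips in organ baths. High-KCl (120 mM) PSS contraction checked twice, then phenylephrine (5 × 10⁻⁶ M) gave a tonic contraction. Once stable, test compound (10⁻¹⁰–10⁻⁶ M) or vehicle added at 30 min intervals. EC30 derived from the logarithmic concentration–inhibition curve.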

Selectivity ratio [1] | IC50 [2] [nM] | Ratio IC50 [1] | SMILES | EC30 (Corpus cavernosum) [nM]
850 | 3.3 |  | COc1ccc(Cn2c(=O)ccc3cnc(N4CCC[C@H]4CO)nc32)cc1Cl | 2.2
 | 33 |  | COc1ccc(CNc2nc(N3CCC[C@H]3CO)ncc2C=O)cc1Cl | 
 | 0.21 | 5700 | COc1ccc(CNc2nc(N3CCC[C@H]3CO)ncc2C(=O)c2cc(OC)c(OC)c(OC)c2)cc1Cl | > 100
1600 | 0.98 |  | COc1ccc(Cn2c(=O)cc(CCN3CCOCC3)c3cnc(N4CCC[C@H]4CO)nc32)cc1Cl | 8.6
 | 7.2 |  | COc1ccc(Cn2c(=O)cc(-c3nccn3C)c3cnc(N4CCC[C@H]4CO)nc32)cc1Cl | 
 | 12 |  | COc1ccc(CNc2nc(N3CCC[C@H]3CO)ncc2C(=O)c2nccn2C)cc1Cl | 
1900 | 1.7 |  | COc1ccc(Cn2c(=O)cc(-c3ccccn3)c3cnc(N4CCC[C@H]4CO)nc32)cc1Cl | 
 | 5.2 |  | COc1ccc(CNc2nc(N3CCC[C@H]3CO)ncc2C(C)=O)cc1Cl | 
 | 2.9 |  | COc1ccc(CNc2nc(N3CCC[C@H]3CO)ncc2C(=O)CCN2CCOCC2)cc1Cl | 
 | 12 |  | COc1ccc(CNc2nc(N3CCC[C@H]3CO)ncc2C(=O)c2ccccn2)cc1Cl | 
2300 | 0.86 |  | COc1ccc(Cn2c(=O)cc(C)c3cnc(N4CCC[C@H]4CO)nc32)cc1Cl | 0.85
 |  |  | CCCc1nn(C)c2c(=O)[nH]c(-c3cc(S(=O)(=O)N4CCN(C)CC4)ccc3OCC)nc12 [SILDENAFIL] | 8.7
